pIC50: −log10 of the molar value. Activity calls are given as the source filed them. The rule behind the calls is not given here.
Columns and labels:
[1] = system: MCF7; assay: Induction of ROS accumulation in human MCF7 cells at 10 uM up to 24 hrs in presence of ROS inhibitor NAC by CM-H2DCFDA dye based spectrofluorometric method; assay type: functional, cell-based
Method in brief: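 MCF7 cells treated with 10 μM for the indicated times, with 0.2% DMSO as vehicle control, or pretreated with NAC (10 mM) for 30 min. ROS read as DCF fluorescence from CM-H2DCFDA. Mean ± SD of three independent experiments.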

[2] = target: T1, DNA topoisomerase 1 (Homo sapiens) (UniProt P11387); assay: Inhibition of topoisomerase-1 in human MCF7 whole cell extracts at 0.25 to 5 uM using supercoiled pBS SK(+) DNA as substrate after 15 mins by ethidium bromide staining based agarose gel electrophoresis method
T1 sequence (whole entry): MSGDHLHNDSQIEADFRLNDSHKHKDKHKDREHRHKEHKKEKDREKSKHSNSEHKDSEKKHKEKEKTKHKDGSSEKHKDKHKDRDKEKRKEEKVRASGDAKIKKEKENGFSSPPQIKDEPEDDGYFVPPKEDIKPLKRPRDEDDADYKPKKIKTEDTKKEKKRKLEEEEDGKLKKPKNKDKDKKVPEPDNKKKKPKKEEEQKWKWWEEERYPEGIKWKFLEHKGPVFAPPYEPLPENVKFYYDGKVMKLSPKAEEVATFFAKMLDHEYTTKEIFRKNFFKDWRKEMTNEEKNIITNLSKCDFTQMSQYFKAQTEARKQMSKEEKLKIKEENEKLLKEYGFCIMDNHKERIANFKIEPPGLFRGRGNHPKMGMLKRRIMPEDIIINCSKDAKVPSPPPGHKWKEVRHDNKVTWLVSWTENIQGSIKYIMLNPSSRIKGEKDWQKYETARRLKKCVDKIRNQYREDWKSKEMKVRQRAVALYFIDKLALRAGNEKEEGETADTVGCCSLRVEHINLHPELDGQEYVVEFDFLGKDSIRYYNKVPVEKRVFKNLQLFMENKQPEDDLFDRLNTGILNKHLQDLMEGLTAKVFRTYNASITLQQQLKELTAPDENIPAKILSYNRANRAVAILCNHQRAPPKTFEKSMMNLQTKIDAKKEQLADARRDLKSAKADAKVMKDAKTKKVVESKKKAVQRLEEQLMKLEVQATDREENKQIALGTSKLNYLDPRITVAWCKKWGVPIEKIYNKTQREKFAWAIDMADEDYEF
Method in brief: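 Ex vivo relaxation assay with MCF7 whole-cell lysate as the Top1 source and supercoiled pBS (SK+) DNA. Compound either preincubated with lysate for 5 min before DNA, or added simultaneously; then 37 °C for 15 min. CPT control at 5 μM. Read on agarose gel; mean ± SD, n=3.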

[3] = system: MCF7; assay: Induction of apoptosis in human MCF7 cells at 10 to 20 uM after 12 hrs by Annexin V-FITC/propidium iodide staining based confocal laser microscopic method relative to control; assay type: functional
Method in brief: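 MCF7 cells exposed 12 h, with or without NAC (10 mM) 30 min pretreatment. Phosphatidylserine detected with annexin V-FITC, nuclei counterstained with PI, confocal imaging; annexin V-positive cells counted from ~100 cells (average ± SEM).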

[4] = system: HCT-116; assay: Cytotoxicity against human HCT116 cells assessed as reduction in cell viability by MTT assay; assay type: functional, cell-based
Method in brief: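 Survival of each cell line measured across a range of compound concentrations. Percent inhibition of viability at each concentration calculated against untreated control and IC50 estimated. MEFs were TDP1+/+ and TDP1–/– primary cells. Mean ± SD of at least three experiments in duplicate.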

[5] = target: T1, DNA topoisomerase 1 (Homo sapiens); assay: Inhibition of CPT-induced recombinant human topoisomerase1-[…] cleavage complex at 10 to 50 uM after 30 mins using topoisomerase1 expressed in baculovirus infected sf9 cells by […]
[6] = target: T1, DNA topoisomerase 1 (Homo sapiens); assay: Inhibition of topoisomerase-1- genomic DNA cleavage complex in human MCF7 cells at 20 uM after 12 hrs by ICE assay; assay type: cell-based
Method in brief: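 ICE bioassay in MCF7 cells. Treatment was CPT (10 μM) or compound (20 μM) for 12 h, or CPT for 6 h then compound for a further 6 h. Genomic DNA (0.5–4 μg) probed with anti-Top1 antibody. Quantified with n = 3, ± SEM, t test.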

[7] = target: T1, DNA topoisomerase 1 (Homo sapiens); assay: Ratio of compound effect for inhibition of recombinant human topoisomerase-1 expressed in baculovirus infected sf9 cells preincubated for 5 mins followed by substrate addition to compound effect for recombinant human topoisomerase-1 expressed in baculovirus infected sf9 cells simultaneously incubated with substrate
Method in brief: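 Recombinant human Top1 purified from baculovirus-infected Sf-9 cells; 30 fmol enzyme with 90 fmol supercoiled pBS (SK+) DNA (3:1 molar ratio) in relaxation buffer. Compound either preincubated with enzyme 5 min before DNA, or added simultaneously; then 37 °C, 15 min. Relaxation on 1% agarose; % inhibition quantified, EC50 from three experiments (mean ± SD).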

[8] = target: T1, DNA topoisomerase 1 (Homo sapiens); assay: Induction of proteasome-mediated topoisomerase-1 degradation in human MCF7 cells at 10 uM by Western blot method; assay type: cell-based; conditions: TDE = time-dependent effect
Method in brief: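 Whole-cell extracts of MCF7 cells treated with 10 μM for the indicated times, or preincubated with MG132 (100 nM) for 4 h before 12 h compound exposure. Top1 detected by Western blot with mouse monoclonal anti-Top1 (C21).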

[9] = system: MCF7; assay: Induction of DNA strand breaks in human MCF7 cells at 20 uM after 12 hrs in presence of ROS inhibitor NAC by alkaline comet assay relative to control; assay type: functional, cell-based
Method in brief: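 MCF7 cells treated 12 h, with or without 30 min pretreatment with NAC (10 mM). Strand breaks measured by alkaline comet assay; mean comet tail calculated for 20–25 cells (average ± SEM).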

[10] = target: T1, DNA topoisomerase 1 (Homo sapiens); assay: Inhibition of recombinant human topoisomerase-1 expressed in baculovirus infected sf9 cells at 1 uM using supercoiled pBS SK(+) DNA as substrate preincubated for 5 mins followed by substrate addition measured after 15 mins by ethidium bromide staining based agarose gel electrophoresis method relative to control
Method in brief: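 Relaxation assay: 90 fmol supercoiled pBS (SK+) DNA with 30 fmol recombinant Top1 (Sf-9/baculovirus). Compound either preincubated with Top1 for 5 min before DNA addition, or added simultaneously with DNA; then 37 °C for 15 min. Vehicle 2% DMSO. Read on 1% agarose gel. EC50 from mean ± SD of three experiments.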

[11] = target: T1, DNA topoisomerase 1 (Homo sapiens); assay: Inhibition of recombinant human topoisomerase1-[32P]-labeled 25-mer duplex oligonucleotide cleavage complex formation at 10 to 50 uM after 30 mins using topoisomerase1 expressed in baculovirus infected sf9 cells by […]
[12] = system: MCF7; assay: Cytotoxicity against human MCF7 cells assessed as reduction in cell viability up to 10 uM in presence of CPT by MTT assay; assay type: functional, cell-based
Method in brief: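 MCF7 cells pretreated with CPT (5 μM) for 12 h, then compound added at a range of concentrations. Viability inhibition calculated relative to control and IC50 estimated. Mean ± SD, at least three experiments in duplicate.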

## CN(C)c1ccc(-c2c3nc(c(-c4ccc(N(C)C)cc4)c4ccc([nH]4)c(-c4ccc(C(=O)O)cc4)c4nc(c(-c5ccc(C(=O)O)cc5)c5ccc2[nH]5)C=C4)C=C3)cc1
[1]
  Activity: inactive
[2]
  inhibition: Active
[3]
  fold change (FC): 7
[4]
  pIC50: 5.36
[5]
  inhibition: Active
[6]
  inhibition: Active
[7]
  Ratio: 2 to 3
[8]
  Activity: Tde
[9]
  Activity: inactive
[10]
  inhibition: 85 to 99%
[11]
  inhibition: Active
[12]
  Activity: inactive

Source: ChEMBL document CHEMBL4024789, “Neutral Porphyrin Derivative Exerts Anticancer Activity by Targeting Cellular Topoisomerase I (Top1) and Promotes Apoptotic Cell Death without Stabilizing Top1-DNA Cleavage Complexes” (J Med Chem, 2018)
